For assay [1], the system named is MDA-MB-435. The assay is described as follows: Cell cycle arrest in human MDA-MB-435 cells assessed as accumulation at sub-G1 phase at 0.25 uM after 24 hrs by propidium iodide staining-based flow cytometry (reference value: 0.79%). In kind it is functional. (In general: A flow cytometer gives signals particle by particle.)
Assay [2] has as its system MDA-MB-435. The assay is described as follows: Induction of apoptosis in human MDA-MB-435 cells assessed as morphological changes at 0.25 to 1 uM by DAPI staining-based fluorescence microscopy. The assay is classed as functional, cell-based. The method in brief:
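Treated MDA-MB-435 cells washed in ice-cold PBS, fixed 20 min in 4% paraformaldehyde, stained 30 min at 37 °C with DAPI (50 µg/mL) containing 100 µg/mL RNase A. After PBS washes, examined by fluorescence microscopy (excitation 340 nm, emission 488 nm).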

The subject of assay [3] is MDA-MB-435. The assay is described as follows: Induction of apoptosis in human MDA-MB-435 cells assessed as dead cells at 0.5 uM after 24 hrs by annexin-V FITC/propidium iodide staining-based flow cytometry (reference value: 0.61 +/- 0.24%). In kind it is functional.
Assay [4] concerns MDA-MB-435. The assay is described as follows: Cell cycle arrest in human MDA-MB-435 cells assessed as accumulation at G2/M phase at 1 uM after 24 hrs by propidium iodide staining-based flow cytometry (reference value: 14.05%). In kind it is functional.
For assay [5], the system named is MDA-MB-435. The assay is described as follows: Induction of DNA damage in human MDA-MB-435 cells assessed as phosphorylation of p53 at Ser15 at 0.5 uM after 12 hrs by Western blotting analysis. In kind it is functional, cell-based. The method in brief:
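Treated MDA-MB-435 cells lysed in ice-cold Tris-HCl pH 7.4 buffer with Triton, phosphatase and protease inhibitors. Lysates clarified, boiled in SDS loading buffer, run on 8-12% SDS-PAGE and blotted. Membranes blocked in 5% skim milk, probed with primary antibodies, then peroxidase secondaries with ECL detection. β-actin as loading control.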
For orientation: Immunoblotting shows a protein as a band on a membrane.

SMILES strings stand for the structures. The source made the active and inactive calls. The rule behind the calls is not given here.

With `Oc1ccc(-c2ccc(-c3ccc(O)c(O)c3)cc2)cc1`, the Activity was 1.04% with MDA-MB-435 [1], 1.27% with MDA-MB-435 [3] and 54.51% in the assay on MDA-MB-435 [4]. The outcome with MDA-MB-435 [2] was Active. The outcome in the assay with MDA-MB-435 [5] was inactive.

Source of the values: ChEMBL document CHEMBL2424614, “A novel p-terphenyl derivative inducing cell-cycle arrest and apoptosis in MDA-MB-435 cells through topoisomerase inhibition” (Eur J Med Chem, 2013).
